# Results published in ChEMBL document CHEMBL1933023, “Novel immunomodulators based on an oxazolin-2-one-4-carboxamide scaffold” (Bioorg Med Chem Lett, 2012).
# Tests used:
# [1] = Cytotoxicity against HLF cells; format: cell-based; conditions: human, read-out: TC50 (the source's name)
# In short: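 Cytotoxicity was determined by the MTT method in HLF cells; TC50 values reported in μM.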
# S1P1 receptor = experiment: Therapeutic index, ratio of TC50 for HLF cells to EC50 for S1P1 receptor; format: cell-based; conditions: human, read-out: TI
# [2] = Ratio of TC50 for compound to FTY720 for HLF cells; format: ADME, cell-based; conditions: human
# [3] = biological target: T1, Sphingosine 1-phosphate receptor 1 (Homo sapiens, UniProt P21453); experiment: Agonist activity at EGFP-tagged S1P1 receptor expressed in human […] cells assessed as receptor internalization in endosomes after 60 mins; format: functional, cell-based
# T1 sequence (P21453 whole entry): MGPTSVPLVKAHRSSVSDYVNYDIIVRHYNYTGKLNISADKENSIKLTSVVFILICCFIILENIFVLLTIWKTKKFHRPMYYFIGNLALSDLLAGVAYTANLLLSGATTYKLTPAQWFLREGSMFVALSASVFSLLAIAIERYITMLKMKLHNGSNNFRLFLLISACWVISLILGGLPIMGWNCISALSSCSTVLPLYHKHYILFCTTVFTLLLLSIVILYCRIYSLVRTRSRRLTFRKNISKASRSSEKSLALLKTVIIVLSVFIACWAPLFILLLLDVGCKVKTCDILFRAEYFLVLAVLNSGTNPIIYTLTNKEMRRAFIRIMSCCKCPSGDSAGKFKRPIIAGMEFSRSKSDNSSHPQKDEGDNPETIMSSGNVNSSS
# In short: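 S1P1 Redistribution assay measuring agonist activity; EC50 values reported in μM.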
# [4] = biological target: T2, Sphingosine 1-phosphate receptor 4 (Homo sapiens, UniProt O95977); experiment: Agonist activity at human S1P4 expressed in CHO cells after 60 mins by [35S]GTPgammaS binding assay; format: functional, cell-based
# T2 sequence (O95977 whole entry): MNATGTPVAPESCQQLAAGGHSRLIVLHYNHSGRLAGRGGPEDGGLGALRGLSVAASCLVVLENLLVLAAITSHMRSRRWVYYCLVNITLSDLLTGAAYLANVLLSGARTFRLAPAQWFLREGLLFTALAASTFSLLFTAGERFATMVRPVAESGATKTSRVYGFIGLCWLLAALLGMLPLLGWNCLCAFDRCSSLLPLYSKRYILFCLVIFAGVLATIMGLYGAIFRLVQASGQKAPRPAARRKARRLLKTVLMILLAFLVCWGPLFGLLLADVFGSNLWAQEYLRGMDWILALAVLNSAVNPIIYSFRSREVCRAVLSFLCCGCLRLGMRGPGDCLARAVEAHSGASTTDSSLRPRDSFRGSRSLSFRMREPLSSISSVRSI
# Mus musculus [5] = experiment: Immunosuppressant activity in po dosed Balb/C mouse assessed as decrease in circulating CD3+ T cells measured after 30 mins by flow cytometric analysis; format: functional, organism-based; conditions: T-cell
# In short: (§1)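 Oral dosing of BALB/C mice at 0.1, 0.3, 1, 3 or 10 mg/kg. Peripheral blood CD3+ T cells were counted, and the result is expressed as percent decrease of CD3+ cells.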
# Mus musculus [6] = experiment: Immunosuppressant activity in Balb/C mouse assessed as decrease in circulating CD3+ T cells at 3 mg/kg, po measured after 30 mins by flow cytometric analysis; format: functional, T-cell; design: scale not given: the % may be the effect or the level left; in short: as §1
# Mus musculus [7] = experiment: Immunosuppressant activity in Balb/C mouse assessed as decrease in circulating CD3+ T cells at 1 mg/kg, po measured after 30 mins by flow cytometric analysis; format: functional, T-cell; design: scale not given: the % may be the effect or the level left; in short: as §1
# Mus musculus [8] = experiment: Immunosuppressant activity in Balb/C mouse assessed as decrease in circulating CD3+ T cells at 0.3 mg/kg, po measured after 30 mins by flow cytometric analysis; format: functional, T-cell; design: scale not given: the % may be the effect or the level left; in short: as §1
# Mus musculus [9] = experiment: Immunosuppressant activity in Balb/C mouse assessed as decrease in circulating CD3+ T cells at 10 mg/kg, po measured after 30 mins by flow cytometric analysis; format: functional, T-cell; design: scale not given: the % may be the effect or the level left; in short: as §1
# [10] = biological target: T1, Sphingosine 1-phosphate receptor 1; conditions: UOS2, 3 uM
# Mus musculus [11] = experiment: Immunosuppressant activity in Balb/C mouse assessed as decrease in circulating CD3+ T cells at 0.1 mg/kg, po measured after 30 mins by flow cytometric analysis; format: functional, T-cell; design: scale not given: the % may be the effect or the level left; in short: as §1
# [12] = biological target: T1, Sphingosine 1-phosphate receptor 1; conditions: UOS2, 10 uM
EC50 ([3]; read-out: EC50),SMILES,CC50 [1],selectivity ratio (S1P1 receptor),selectivity ratio [2],further results
1.1 µM,NC(=O)C1(CCc2ccc(OCc3ccc(Cl)cc3)cc2)COC(=O)N1 (stereo unspecified),27.9 µM,25.4,8,
2.72 µM,CC(C)(C)c1ccc(COc2ccc(CCC3(C(N)=O)COC(=O)N3)cc2)cc1 (stereo unspecified),25.4 µM,9.35,8,
,Cc1ccccc1COc1ccc(CCC2(C(N)=O)COC(=O)N2)cc1 (stereo unspecified),,,,EC50 ([3]; uos2): Not Active
> 100 µM,NC(=O)C1(CCc2ccc(OCc3ccccc3Cl)cc2)COC(=O)N1 (stereo unspecified),,,,
3.63 µM,NC(=O)C1(CCc2ccc(OCCCc3ccccc3)cc2)COC(=O)N1 (stereo unspecified),26.4 µM,7.28,8,
,CCCCCCCCc1ccc(CC[C@](N)(CO)COP(=O)(O)O)cc1 [FTY720-P],,,,IC50 [4]: 0.0022 µM
2.84 µM,CCCCCCCCOc1ccc(CCC2(C(N)=O)COC(=O)N2)cc1 (stereo unspecified),121 µM,42.6,,Activity (Mus musculus [5]): Dose-dependent effect; Activity (Mus musculus [6]): 53%; Activity (Mus musculus [7]): 20%; Activity (Mus musculus [8]): 1.7%; Activity (Mus musculus [9]): 84.3%
,CCCCCCCCc1ccc(CCC(N)(CO)CO)cc1.Cl [FINGOLIMOD HYDROCHLORIDE],3.15 µM,,,Emax [10]: 37%; Activity (Mus musculus [6]): 80.7%; Activity (Mus musculus [11]): 9.7%; Emax [12]: 54%; Activity (Mus musculus [7]): 79%; Activity (Mus musculus [8]): 47.2%; Activity (Mus musculus [9]): 86.6%
